# Published values from different studies.
# Compare with care: the assays were run in different laboratories.
SMILES,medium,tested at,time,pH,Papp [×10⁻⁶ cm/s]
CC(C)Nc1ccnc(Nc2cccc(-c3ccccn3)c2)n1,PAMPA,50 nM,30 min,,2010
C[C@@H](NC(=O)[C@@H](CC(=O)N1CCC(N2CCCCC2)CC1)N1C(=O)[C@@H](N2C(=O)OC[C@@H]2c2ccccc2)[C@H]1/C=C/c1cccc(F)c1)c1ccccc1,PAMPA-BBB,25 µg/mL,18 h,pH 7.4,> 4
Fc1cccc(F)c1-c1nc(N2CCC(c3ccccn3)C2)c2ccccc2n1 (centres unmarked),PAMPA,10 µM,3 h,pH 7.4,35.5
O=c1[nH]c2scc(-c3ccc(Cl)cc3)c2c(=O)n1O,PAMPA,10 µM,5 h,,0.5
CC(C)Nc1ccnc(Nc2cccc(-n3ccnc3)c2)n1,PAMPA,50 nM,30 min,,2070
CO[C@H]1CNC[C@@H](OCC2CCC(F)(F)CC2)[C@@H]1Nc1ncc(-c2cncc(C)c2)c2cc(C)c(=O)[nH]c12,PAMPA,,,pH 7.4,19
Cc1sc2c(=O)n(O)c(=O)[nH]c2c1C,PAMPA,10 µM,5 h,,0.5
CC(C)NCC(O)COc1cccc2ccccc12 (centres unmarked),PAMPA-BBB,50 µM,16 h,pH 7.4,22.4
O=C(O)c1ccc2c(c1)nc(NCc1ccccc1)c1ncccc12,PAMPA,,5 h,pH 7.4,6.53
Cc1sc2[nH]c(=O)n(O)c(=O)c2c1C,PAMPA,10 µM,5 h,,1
COCC(C)Nc1ccnc(Nc2cccc(-c3cccnc3)c2)n1 (centres unmarked),PAMPA,50 nM,30 min,,1910
Cc1cc(N)nc(C#CCCN(C)C)c1,PAMPA-BBB,200 µM,17 h,,4.7
c1ccc(-c2nc(N3CCC(c4ccccn4)C3)c3ccccc3n2)cc1 (centres unmarked),PAMPA,10 µM,3 h,pH 7.4,42.4
CC(C)Nc1ccnc(Nc2cccc(C(C)(C)C)c2)n1,PAMPA,50 nM,30 min,,1600
O=c1[nH]c2sccc2c(=O)n1O,PAMPA,10 µM,5 h,,0.08
Cc1cccnc1CNc1nc(-c2ccccn2)nc2ccccc12,PAMPA,10 µM,3 h,pH 7.4,27.1
O=C(NCCN1CCCC1)c1cc(-c2ccc(CN3CCOCC3)cc2)nc2ccc(F)cc12,PAMPA,,,,7.3
CN1CC(=O)O[C@H](Cc2ccccc2)C(=O)NCC(=O)N(C)CC(=O)O[C@H](Cc2ccccc2)C(=O)NCC1=O,PAMPA,,,,15
N=c1c2c(-c3ccccc3)cn(Cc3ccccc3)c2ncn1C1CCOCC1,PAMPA,50 µM,30 min,,1730
COc1ccc(Nc2nc(-c3ccccn3)nc3ccccc23)cc1,PAMPA,10 µM,3 h,pH 7.4,36.3
Cc1noc(C)c1-c1ccc2nc(-c3cnn(CC(C)(C)O)c3)nc(N3CCOC[C@@H]3c3ccccc3)c2c1,PAMPA,,,,1180
O=C(CNc1cccc(OC(F)(F)F)c1)NC12CC3CC(CC(C3)C1)C2,PAMPA,,16 h,,3.5
CNc1ccnc(Nc2cccc(-c3cccnc3)c2)n1,PAMPA,50 nM,30 min,,2250
Cc1c(C)n(Cc2ccccc2)c2ncn(C3CCOCC3)c(=N)c12,PAMPA,50 µM,30 min,,1680
O=c1[nH]c2c(-c3ccccc3)csc2c(=O)n1O,PAMPA,10 µM,5 h,,1.5
O=C(Nc1ccn(Cc2ccc(O)cc2C(F)(F)F)n1)c1c(F)cccc1F,PAMPA,,,,36
COc1ccc(Cn2c(-c3ccccc3)c(-c3ccccc3)c3c(=N)n(CC4CCOCC4)cnc32)cc1,PAMPA,50 µM,30 min,,1270
NC(=O)C1CCN(c2nc(-c3ccccn3)nc3ccccc23)C1 (centres unmarked),PAMPA,10 µM,3 h,pH 7.4,8
N=c1c2c(-c3ccccc3)c(-c3ccccc3)n(Cc3ccc(OC(F)(F)F)cc3)c2ncn1[C@H]1CC[C@H](O)CC1,PAMPA,50 µM,30 min,,1250
c1ccc(-c2nc(N3CCC(c4ccccn4)C3)c3ccccc3n2)nc1 (centres unmarked),PAMPA,10 µM,3 h,pH 7.4,22.6
N#Cc1ccc(/C=C/CN(CC[C@H](N)C(=O)O)C[C@H]2O[C@@H](n3cnc4c(N)ncnc43)[C@H](O)[C@@H]2O)cc1,PAMPA,200 µM,5 h,,0.01
CC(C)[C@@H]1NC(=O)[C@@H](Cc2ccccc2)OC(=O)CN(C)C(=O)[C@H](C(C)C)NC(=O)[C@@H](Cc2ccccc2)OC(=O)CN(C)C1=O,PAMPA,,,,56
COC(=O)c1cccc(-c2cccc(Nc3nccc(NC4CCCCC4)n3)c2)c1,PAMPA,50 nM,30 min,,76.9
CC(C)NCC(O)COc1cccc2ccccc12 (centres unmarked),PAMPA-BBB,0.5 µM,4 h,pH 7.4,4.82
N=c1c2c(-c3ccccc3)cn(Cc3ccccc3)c2ncn1Cc1ccco1,PAMPA,50 µM,30 min,,1740
CC(C)Nc1ccnc(Nc2ccccc2-c2ccccc2)n1,PAMPA,50 nM,30 min,,2360
O=C(O)c1ccc2c(c1)nc(NCc1ccccc1)c1ncncc12,PAMPA,,5 h,pH 7.4,2.79
O=c1[nH]c2scc(-c3ccccc3)c2c(=O)n1O,PAMPA,10 µM,5 h,,0.4
COc1cc(CN2CCc3c(cc(Cn4ccnc4C)cc3-c3cn(C)nc3C(F)(F)F)C2=O)cc(OC)c1,PAMPA,100 µM,5 h,pH 7.4,5.3
c1ccc(-c2nc(N3CCOCC3)c3ccccc3n2)nc1,PAMPA,10 µM,3 h,pH 7.4,19.4
CC(C)Nc1ccnc(Nc2cccc(-c3nccs3)c2)n1,PAMPA,50 nM,30 min,,1960
N=c1c2c(-c3ccccc3)c(-c3ccccc3)n(Cc3ccccc3)c2ncn1[C@H]1CC[C@H](O)CC1,PAMPA,50 µM,30 min,,> 1000
N#Cc1cccc(-c2nc(N3CCC(c4ccccn4)C3)c3ccccc3n2)c1 (centres unmarked),PAMPA,10 µM,3 h,pH 7.4,36.9
O=c1[nH]c2cc(-c3ccc(Cl)cc3)ccc2c(=O)n1O,PAMPA,10 µM,5 h,,1.7
